Measurements of several laboratories.
Protocols differ between the studies behind these lines.
YES1: Tyrosine-protein kinase Yes (YES1, Homo sapiens, UniProt P07947)

| SMILES | target | effect on | mode | technique | tested at | measurement | value |
| --- | --- | --- | --- | --- | --- | --- | --- |
| COc1cc2ncnc(Nc3ccc(Oc4ccccc4)cc3C)c2cc1OC | YES1 | enzyme activity | inhibitor | – | 1 µM | inhibition | 99% |
| Cc1noc([C@H]2C[C@@H](c3ccc(C(F)(F)F)cc3)CN(C(=O)N3CCS(=O)(=O)C3)C2)n1 | YES1 | cell-free assay | – | competition with immobilised ligand | 1 µM | remaining binding | 100% |
| O=C(Nc1cnn(-c2csc(C(=O)NC3COC3)c2)c1)Nc1c(F)cccc1Cl | YES1 | enzyme activity | inhibitor | – | 5 µM | remaining activity | 91% |
| COc1cc(Nc2cnc(C#N)c(O[C@H](C)CN(C)C)n2)ncc1-c1cnn(C)c1 | YES1 | enzyme activity | inhibitor | radiometric | 1 µM | remaining activity | 93% |
| CS(=O)(=O)NCC[C@H](NC(=O)c1cncc2c1cnn2-c1ccc(F)cc1)c1ccnc(S(C)(=O)=O)c1 | YES1 | cell-free assay | – | competition with immobilised ligand | 1 µM | remaining binding | 100% |
| CC(C)(C)C(=O)c1sc(NC2CCCCC2)nc1N | YES1 | enzyme activity | inhibitor | – | 10 µM | remaining activity | 109% |
| CN(c1ncccc1CNc1nc(Nc2ccc3c(c2)CC(=O)N3)ncc1C(F)(F)F)S(C)(=O)=O | YES1 | enzyme activity | inhibitor | – | 1 µM | inhibition | 51.6% |
| O=C1Nc2ccc(Cl)cc2C1=Cc1cc(Cl)c(O)c(Cl)c1 | YES1 | cell-free assay | – | – | 0.5 µM | remaining signal | 78.3% |
| Cc1ccc(NC(=O)c2ccc(C)c(C(F)(F)F)c2)cc1C#Cc1nn(C2CCC(O)CC2)c2ncnc(N)c12 (stereo not drawn) | YES1 | cell-free assay | – | – | 10 µM | remaining signal | 0% |
| Cn1c(=O)n(-c2ccc(C(C)(C)C#N)cc2)c2c3cc(-c4cnc5ccccc5c4)ccc3ncc21 | YES1 | enzyme activity | inhibitor | – | 10 µM | remaining activity | 69% |
| FC(F)(F)Oc1cccc(-c2cnc3ccc(-c4ccncc4)nn23)c1 | YES1 | enzyme activity | inhibitor | radiometric | 1 µM | activity vs control | 82% |
| CS(=O)(=O)N1CCCC(NC(=O)[C@H](CCC2CCCCC2)NC(=O)c2ccc(CNC(=O)c3cnc4ccccn34)cc2)C1 (stereo partly drawn) | YES1 | cell-free assay | – | competition with immobilised ligand | 0.1 µM | remaining binding | 88% |
| CCN(CC)CCNC(=O)c1c(C)[nH]c(/C=C2\C(=O)Nc3ccc(F)cc32)c1C | YES1 | enzyme activity | inhibitor | – | 0.3 µM | inhibition | 69% |
| COc1cc2nccc(Oc3ccc(NC(=O)c4c5n(n(-c6ccc(F)cc6)c4=O)CCCC5)cc3)c2cc1OC | YES1 | enzyme activity | inhibitor | – | 0.1 µM | inhibition | 1% |
| O=c1cc(-c2cccc3c2Sc2ccccc2S3)oc(N2CCOCC2)c1 | YES1 | enzyme activity | inhibitor | – | 0.5 µM | remaining activity | 89.4% |
| C=CC(=O)Nc1cc(Nc2nccc(Nc3cc(Cl)c(F)cc3C(C)(C)O)n2)c(OC)cc1N1CC[C@@H](N(C)C)C1 | YES1 | enzyme activity | inhibitor | – | 1 µM | inhibition | 51% |
| O=C(O)[C@@H]1[C@@H](Cn2nnc3ccccc3c2=O)CC[C@H]1C(=O)c1ccc(OCCC2CCOCC2)cc1 | YES1 | cell-free assay | – | competition with immobilised ligand | 1 µM | remaining binding | 100% |
| CC(C)(O)[C@H]1CC[C@H](Nc2ccc3ncc(-c4cccc(C(F)(F)F)c4)n3n2)CC1 | YES1 | enzyme activity | inhibitor | – | 1 µM | remaining activity | 18.1% |
| COCCOc1nc(-c2ccc(Cl)nc2)nc2c1CN(C(=O)c1ncn3ccccc13)CC2 | YES1 | cell-free assay | – | competition with immobilised ligand | 0.1 µM | remaining binding | 100% |
| CC/C(=N\NC(=O)NCc1cccc(O)c1)c1ccc(O)c(C)c1O | Tyrosine-protein kinase Yes (YES1, Homo sapiens, UniProt P07947, T348I) | enzyme activity | inhibitor | – | 0.1 µM | inhibition | 6.2% |
| Cc1sc(C(=O)NC2COC2)cc1-n1cc(NC(=O)Nc2c(F)cccc2Cl)cn1 | YES1 | enzyme activity | inhibitor | – | 10 µM | remaining activity | 81.4% |
| Cc1ccc(Nc2nccc(N(C)c3ccc4c(C)n(C)nc4c3)n2)cc1S(N)(=O)=O | YES1 | cell-free assay | – | – | 0.5 µM | remaining signal | 52.6% |
| CCCCNc1ncc2c(-c3ccc(F)cc3)nn(C[C@H]3CC[C@H](N)CC3)c2n1 | YES1 | target engagement in cells | inhibitor | chemoproteomics | 20 mM | inhibition | 92.8% |
| CC(C)(C)c1nc(-c2cccc(NS(=O)(=O)c3c(F)cccc3F)c2F)c(-c2ccnc(N)n2)s1 | YES1 | enzyme activity | inhibitor | radiometric | 1 µM | remaining activity | 105% |
| CN(C)C(=O)Cn1cc(-c2nc(C3(c4ccc(-c5cnc(N)nc5)cc4)CC3)no2)cn1 | YES1 | cell-free assay | – | competition with immobilised ligand | 1 µM | remaining binding | 87% |
| c1ccc(CNc2nc(N3CCOc4ccccc43)nc3c2CCCC3)cc1 | YES1 | target engagement in cells | inhibitor | chemoproteomics | 20 mM | inhibition | -4.3% |
| C[C@@H]1CN(c2cc(-c3n[nH]c4ccc(OC5(C)CC5)cc34)ncn2)C[C@H](C)O1 | YES1 | cell-free assay | – | competition with immobilised ligand | 0.1 µM | remaining binding | 80% |
| FC(F)c1nc2ccccc2n1-c1nc(N2CCOCC2)nc(N2CCOCC2)n1 | YES1 | enzyme activity | inhibitor | – | 10 µM | remaining activity | 72% |
| CC(C)(O)c1cncc(-c2nc3ccc(F)cc3n2C2CC2)c1 | YES1 | cell-free assay | – | competition with immobilised ligand | 1 µM | remaining binding | 100% |
| CCN(CC)c1ccc(C2=NNC(=O)CC2C)cc1[N+](=O)[O-] (stereo not drawn) | YES1 | enzyme activity | inhibitor | – | 10 µM | remaining activity | 105% |
